From ChEMBL document CHEMBL4359823, “Switching on the activity of 1,5-diaryl-pyrrole derivatives against drug-resistant ESKAPE bacteria: Structure-activity relationships and mode of action studies” (Eur J Med Chem, 2019)
≈ marks a conversion by molar mass, not a printed value. Calls of active or inactive are those of the source. The rule behind the calls is not given here.

Key:
Enterococcus faecalis [1] = assay: Antibacterial activity against vancomycin resistant Enterococcus faecalis NCTC12204 measured after overnight incubation by microbroth dilution method; type: functional
In short: (§1)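 Microbroth dilution: DMSO stocks diluted in water, 2-fold series. Overnight TSB cultures back-diluted to OD 0.01 and mixed 1:1 with compound. Incubated overnight at 37 °C; MIC taken as lowest concentration without visible growth (<0.1 OD600). Run in duplicate; matching DMSO levels checked for effect on growth.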

Enterococcus faecalis [2] = assay: Antibacterial activity against vancomycin resistant Enterococcus faecalis NCTC12201 measured after overnight incubation by microbroth dilution method; type: functional; in short: as §1
Staphylococcus aureus [3] = assay: Antibacterial activity against methicillin sensitive Staphylococcus aureus NCTC 6571 measured after overnight incubation by microbroth dilution method; type: functional; in short: as §1
Staphylococcus aureus [4] = assay: Antibacterial activity against methicillin resistant Staphylococcus aureus NCTC13616 measured after overnight incubation by microbroth dilution method; type: functional; in short: as §1
Staphylococcus aureus [5] = assay: Antibacterial activity against methicillin resistant Staphylococcus aureus NCTC13277 measured after overnight incubation by microbroth dilution method; type: functional; in short: as §1
Enterococcus faecalis [6] = assay: Antibacterial activity against vancomycin sensitive Enterococcus faecalis NCTC775 measured after overnight incubation by microbroth dilution method; type: functional; in short: as §1
Klebsiella pneumoniae [7] = assay: Antibacterial activity against Klebsiella pneumoniae NCTC13368 measured after overnight incubation by microbroth dilution method; type: functional
In short: (§2)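 Microbroth dilution MIC. Compound DMSO stocks were diluted in water as a 2-fold series. Overnight TSB cultures were back-diluted to OD 0.01 and mixed 1:1 with compound. Plates were incubated overnight at 37 °C. MIC was the lowest concentration without visible growth (<0.1 OD600), run in duplicate.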

Klebsiella pneumoniae [8] = assay: Antibacterial activity against Klebsiella pneumoniae M6 measured after overnight incubation by microbroth dilution method; type: functional; in short: as §2
Acinetobacter baumannii [9] = assay: Antibacterial activity against Acinetobacter baumannii AYE measured after overnight incubation by microbroth dilution method; type: functional; in short: as §2
Acinetobacter baumannii [10] = assay: Antibacterial activity against Acinetobacter baumannii ATCC 17978 measured after overnight incubation by microbroth dilution method; type: functional; in short: as §2
Pseudomonas aeruginosa [11] = assay: Antibacterial activity against Pseudomonas aeruginosa PAO1 measured after overnight incubation by microbroth dilution method; type: functional; in short: as §2
Pseudomonas aeruginosa [12] = assay: Antibacterial activity against Pseudomonas aeruginosa NCTC13437 measured after overnight incubation by microbroth dilution method; type: functional; in short: as §2
Escherichia coli [13] = assay: Antibacterial activity against Escherichia coli NCTC12923 measured after overnight incubation by microbroth dilution method; type: functional; in short: as §2
HEK293 = assay: Cytotoxicity again human HEK293 cells measured after 24 hrs by XTT assay; type: cell-based; settings: HEK293, 24 h
In short: (§3)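 Cells were grown in EMEM with glutamine, 10% FBS and non-essential amino acids at 37 °C, 10% CO2. Seeding was 1 x 10^5 cells/mL (HEK293) or 4 x 10^4 cells/mL (HeLa), then 24 h adherence. Doubling compound dilutions were applied for 24 h. XTT/PMS was added for 4 h in the dark, with absorbance read at 450 nm. Untreated cells were the 100% control and water-treated cells the 0% control; IC50 was fitted.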

HeLa = assay: Cytotoxicity again human HeLa cells measured after 24 hrs by XTT assay; type: cell-based; in short: as §3
Klebsiella pneumoniae [14] = assay: Antibacterial activity against Klebsiella pneumoniae NCTC13368 measured after overnight incubation in presence of polymyxin B nonapeptide by microbroth dilution method; type: functional
Klebsiella pneumoniae [15] = assay: Antibacterial activity against Klebsiella pneumoniae M6 measured after overnight incubation in presence of polymyxin B nonapeptide by microbroth dilution method; type: functional
Acinetobacter baumannii [16] = assay: Antibacterial activity against Acinetobacter baumannii AYE measured after overnight incubation in presence of polymyxin B nonapeptide by microbroth dilution method; type: functional
Acinetobacter baumannii [17] = assay: Antibacterial activity against Acinetobacter baumannii ATCC 17978 measured after overnight incubation in presence of polymyxin B nonapeptide by microbroth dilution method; type: functional
Pseudomonas aeruginosa [18] = assay: Antibacterial activity against Pseudomonas aeruginosa PAO1 measured after overnight incubation in presence of polymyxin B nonapeptide by microbroth dilution method; type: functional
Pseudomonas aeruginosa [19] = assay: Antibacterial activity against Pseudomonas aeruginosa NCTC13437 measured after overnight incubation in presence of polymyxin B nonapeptide by microbroth dilution method; type: functional
Escherichia coli [20] = assay: Antibacterial activity against Escherichia coli NCTC12923 measured after overnight incubation in presence of polymyxin B nonapeptide by microbroth dilution method; type: functional
Klebsiella pneumoniae [21] = assay: Antibacterial activity against Klebsiella pneumoniae NCTC13368 measured after overnight incubation in presence of phenylalanine arginine beta-naphthylamide by microbroth dilution method; type: functional; in short: as §2
Klebsiella pneumoniae [22] = assay: Antibacterial activity against Klebsiella pneumoniae M6 measured after overnight incubation in presence of phenylalanine arginine beta-naphthylamide by microbroth dilution method; type: functional; in short: as §2
Acinetobacter baumannii [23] = assay: Antibacterial activity against Acinetobacter baumannii AYE measured after overnight incubation in presence of phenylalanine arginine beta-naphthylamide by microbroth dilution method; type: functional; in short: as §2
Acinetobacter baumannii [24] = assay: Antibacterial activity against Acinetobacter baumannii ATCC 17978 measured after overnight incubation in presence of phenylalanine arginine beta-naphthylamide by microbroth dilution method; type: functional; in short: as §2
Pseudomonas aeruginosa [25] = assay: Antibacterial activity against Pseudomonas aeruginosa PAO1 measured after overnight incubation in presence of phenylalanine arginine beta-naphthylamide by microbroth dilution method; type: functional; in short: as §2
Pseudomonas aeruginosa [26] = assay: Antibacterial activity against Pseudomonas aeruginosa NCTC13437 measured after overnight incubation in presence of phenylalanine arginine beta-naphthylamide by microbroth dilution method; type: functional; in short: as §2
Escherichia coli [27] = assay: Antibacterial activity against Escherichia coli NCTC12923 measured after overnight incubation in presence of phenylalanine arginine beta-naphthylamide by microbroth dilution method; type: functional; in short: as §2
Staphylococcus aureus [28] = assay: Bactericidal activity against methicillin resistant Staphylococcus aureus NCTC13616 at 4 times MIC measured at 0 to 24 hrs by time kill assay; type: functional, organism-based
In short: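 Overnight cultures back-diluted to OD 0.01 in glass universals, compound added at 4 x MIC, 37 °C with shaking at 200 rpm. Sampled at 0, 2, 4, 6 and 24 h; CFU/mL counted by Miles-Misra; untreated control included.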

DNA gyrase = DNA gyrase (Staphylococcus aureus, UniProt P0A0K8+P20831, S84L); assay: Inhibition of Staphylococcus aureus DNA gyrase S84L mutant; type: protein-complex assay
Staphylococcus aureus [29] = assay: Antibacterial activity against Staphylococcus aureus NCTC13616 assessed as generation of drug resistance at 2 times MIC measured after 48 hrs by agar-based microbroth dilution method; type: functional
In short: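 Agar method: exponentially growing bacteria, in known numbers, plated on agar with doubling compound concentrations at and above the MIC; incubated 48 hours. Colonies growing above the MIC were picked and re-tested by microbroth MIC for raised resistance. Resistance frequency reported at 2xMIC.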

Enterococcus faecalis [30] = assay: Bacteriostatic activity against vancomycin resistant Enterococcus feacalis NCTC12204 at 4 times MIC measured at 0 to 24 hrs by time kill assay
Enterococcus faecium = assay: Antibacterial activity against Enterococcus faecium NCTC12204 assessed as generation of drug resistance at 2 times MIC measured after 48 hrs by agar-based microbroth dilution method

Cc1c(CNC2CCCCC2)cc(-c2ccc(C(C)C)cc2)n1-c1ccc(Cl)cc1
MIC (Enterococcus faecalis [1]): 2 µg/mL (≈ 4.75 µM) | MIC (Enterococcus faecalis [2]): 4 µg/mL (≈ 9.5 µM) | MIC (Staphylococcus aureus [3]): 4 µg/mL (≈ 9.5 µM) | MIC (Staphylococcus aureus [4]): 4 µg/mL (≈ 9.5 µM) | MIC (Staphylococcus aureus [5]): 4 µg/mL (≈ 9.5 µM) | MIC (Enterococcus faecalis [6]): 4 µg/mL (≈ 9.5 µM) | MIC (Klebsiella pneumoniae [7]): > 128 µg/mL | MIC (Klebsiella pneumoniae [8]): > 128 µg/mL | MIC (Acinetobacter baumannii [9]): > 128 µg/mL | MIC (Acinetobacter baumannii [10]): 32 µg/mL (≈ 76 µM) | MIC (Pseudomonas aeruginosa [11]): > 128 µg/mL | MIC (Pseudomonas aeruginosa [12]): > 128 µg/mL | MIC (Escherichia coli [13]): > 128 µg/mL | IC50 (HEK293): 2.4 to 3 µg/mL (≈ 5.7 to 7.13 µM) | IC50 (HeLa): 2.4 to 3 µg/mL (≈ 5.7 to 7.13 µM) | MIC (Klebsiella pneumoniae [14]): > 128 µg/mL | MIC (Klebsiella pneumoniae [15]): 128 µg/mL | MIC (Acinetobacter baumannii [16]): 8 µg/mL | MIC (Acinetobacter baumannii [17]): 2 µg/mL | MIC (Pseudomonas aeruginosa [18]): 8 µg/mL | MIC (Pseudomonas aeruginosa [19]): 32 µg/mL | MIC (Escherichia coli [20]): 2 µg/mL | MIC (Klebsiella pneumoniae [21]): > 128 µg/mL | MIC (Klebsiella pneumoniae [22]): > 128 µg/mL | MIC (Acinetobacter baumannii [23]): 8 µg/mL | MIC (Acinetobacter baumannii [24]): 8 µg/mL | MIC (Pseudomonas aeruginosa [25]): > 128 µg/mL | MIC (Pseudomonas aeruginosa [26]): > 128 µg/mL | MIC (Escherichia coli [27]): 16 µg/mL | Activity (Staphylococcus aureus [28]): Active | IC50 (DNA gyrase): 69.1 µM | Activity (Staphylococcus aureus [29]): <7.6e-08 | Activity (Enterococcus faecalis [30]): Active | Activity (Enterococcus faecium): <9.4e-08
